Results: ChEMBL document CHEMBL5058577, “EUbOPEN Chemogenomics Library 2 (Multiplex)” (2022)

Tested on: HEK-293T
Test: Multiplex assay against HEK293T
Assay type: toxicity, cell-based
Details: human
Method in brief: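 Live cells carried four stains from seeding: Hoechst33342, BioTracker Green Microtubule Cytoskeleton Dye, MitoTracker Red and Annexin V Alexa Fluor 680. They were imaged on a CQ1 microscope at 37°C and 5% CO2 after compound addition. Using CellPathfinder machine-learning gating, cells were split into Hoechst high-intensity objects or normal cells, normal cells into healthy, pyknosed or fragmented nuclei, and pyknosed cells into mitotic or apoptotic; tubulin, mitochondrial-mass and membrane-permeability phenotypes are per cents of healthy-nucleus cells.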

[1] = 12 h, 1 µM, compound concentration 1 uM, replicate 1
[2] = 12 h, 1 µM, compound concentration 1 uM, replicate 2
[3] = 12 h, 10 µM, compound concentration 10 uM, replicate 1
[4] = 12 h, 10 µM, compound concentration 10 uM, replicate 2
[5] = 24 h, 1 µM, compound concentration 1 uM, replicate 1
[6] = 24 h, 1 µM, compound concentration 1 uM, replicate 2
[7] = 24 h, 10 µM, compound concentration 10 uM, replicate 1
[8] = 24 h, 10 µM, compound concentration 10 uM, replicate 2
[9] = 48 h, 1 µM, compound concentration 1 uM, replicate 1
[10] = 48 h, 1 µM, compound concentration 1 uM, replicate 2
[11] = 48 h, 10 µM, compound concentration 10 uM, replicate 1
[12] = 48 h, 10 µM, compound concentration 10 uM, replicate 2

With COc1cc(C(=O)N2CC[C@@H](O)[C@@H](N)C2)cc2nc(-c3cc4ccccc4n3CC3CC3)n(C)c12.Cl the “Population Apoptotic (%)” value [1] was 48%, the “Population Fragmented Nuclei (%)” value [1] was 6% and the “Population Healthy Nuclei (%)” value [1] was 79%. For the same molecule, the “Population Hoechst High Intensity Objects (%)” value [1] was 10%, the “Population Membrane Permeable-Phenotype (%)” value [1] was 0% and the “Population Mitochondria Different-Phenotype (%)” value [1] was 56%. The “Population Mitotic Cells (%)” value [1] was 51%, the “Population Normal (%)” value [1] was 89% and the “Population Pyknosed Nuclei (%)” value [1] was 13%. The “Population Tubulin-Different-Phenotype (%)” value [1] was 52%, the “Total Cell Count” value [1] was 398 and the “Population Apoptotic (%)” value [2] was 70%. The “Population Fragmented Nuclei (%)” value [2] was 2%, the “Population Healthy Nuclei (%)” value [2] was 77% and the “Population Hoechst High Intensity Objects (%)” value [2] was 15%. For the same molecule, the “Population Mitochondria Different-Phenotype (%)” value [2] was 71%, the “Population Mitotic Cells (%)” value [2] was 29% and the “Population Normal (%)” value [2] was 84%. The “Population Pyknosed Nuclei (%)” value [2] was 20%, the “Population Tubulin-Different-Phenotype (%)” value [2] was 37% and the “Total Cell Count” value [2] was 281. For the same molecule, the “Population Apoptotic (%)” value [3] was 71%, the “Population Fragmented Nuclei (%)” value [3] was 5% and the “Population Healthy Nuclei (%)” value [3] was 66%. For the same molecule, the “Population Hoechst High Intensity Objects (%)” value [3] was 21%, the “Population Membrane Permeable-Phenotype (%)” value [3] was 0% and the “Population Mitochondria Different-Phenotype (%)” value [3] was 90%. For the same molecule, the “Population Mitotic Cells (%)” value [3] was 28%, the “Population Normal (%)” value [3] was 78% and the “Population Pyknosed Nuclei (%)” value [3] was 28%. The “Population Tubulin-Different-Phenotype (%)” value [3] was 79%, the “Total Cell Count” value [3] was 260 and the “Population Fragmented Nuclei (%)” value [4] was 4%. For the same molecule, the “Population Healthy Nuclei (%)” value [4] was 80%, the “Population Hoechst High Intensity Objects (%)” value [4] was 18% and the “Population Membrane Permeable-Phenotype (%)” value [4] was 2%. The “Population Mitochondria Different-Phenotype (%)” value [4] was 88%, the “Population Normal (%)” value [4] was 81% and the “Population Pyknosed Nuclei (%)” value [4] was 15%. The “Population Tubulin-Different-Phenotype (%)” value [4] was 72%, the “Total Cell Count” value [4] was 350 and the “Population Apoptotic (%)” value [5] was 42%. For the same molecule, the “Population Fragmented Nuclei (%)” value [5] was 9%, the “Population Healthy Nuclei (%)” value [5] was 77% and the “Population Hoechst High Intensity Objects (%)” value [5] was 6%. For the same molecule, the “Population Membrane Permeable-Phenotype (%)” value [5] was 0%, the “Population Mitochondria Different-Phenotype (%)” value [5] was 42% and the “Population Mitotic Cells (%)” value [5] was 57%. For the same molecule, the “Population Normal (%)” value [5] was 93%, the “Population Pyknosed Nuclei (%)” value [5] was 13% and the “Population Tubulin-Different-Phenotype (%)” value [5] was 33%. The “Total Cell Count” value [5] was 527, the “Population Apoptotic (%)” value [6] was 60% and the “Population Fragmented Nuclei (%)” value [6] was 7%. The “Population Healthy Nuclei (%)” value [6] was 79%, the “Population Hoechst High Intensity Objects (%)” value [6] was 12% and the “Population Mitochondria Different-Phenotype (%)” value [6] was 64%. The “Population Mitotic Cells (%)” value [6] was 39%, the “Population Normal (%)” value [6] was 87% and the “Population Pyknosed Nuclei (%)” value [6] was 12%. For the same molecule, the “Population Tubulin-Different-Phenotype (%)” value [6] was 30%, the “Total Cell Count” value [6] was 363 and the “Population Apoptotic (%)” value [7] was 58%. For the same molecule, the “Population Fragmented Nuclei (%)” value [7] was 8%, the “Population Healthy Nuclei (%)” value [7] was 70% and the “Population Hoechst High Intensity Objects (%)” value [7] was 18%. The “Population Membrane Permeable-Phenotype (%)” value [7] was 0%, the “Population Mitochondria Different-Phenotype (%)” value [7] was 94% and the “Population Mitotic Cells (%)” value [7] was 41%. For the same molecule, the “Population Normal (%)” value [7] was 81%, the “Population Pyknosed Nuclei (%)” value [7] was 20% and the “Population Tubulin-Different-Phenotype (%)” value [7] was 78%. For the same molecule, the “Total Cell Count” value [7] was 312, the “Population Apoptotic (%)” value [8] was 65% and the “Population Fragmented Nuclei (%)” value [8] was 6%. The “Population Healthy Nuclei (%)” value [8] was 78%, the “Population Hoechst High Intensity Objects (%)” value [8] was 21% and the “Population Mitochondria Different-Phenotype (%)” value [8] was 92%. For the same molecule, the “Population Mitotic Cells (%)” value [8] was 34%, the “Population Normal (%)” value [8] was 78% and the “Population Pyknosed Nuclei (%)” value [8] was 15%. The “Population Tubulin-Different-Phenotype (%)” value [8] was 74%, the “Total Cell Count” value [8] was 411 and the “Population Apoptotic (%)” value [9] was 24%. The “Population Fragmented Nuclei (%)” value [9] was 9%, the “Population Healthy Nuclei (%)” value [9] was 79% and the “Population Hoechst High Intensity Objects (%)” value [9] was 5%. The “Population Membrane Permeable-Phenotype (%)” value [9] was 0%, the “Population Mitochondria Different-Phenotype (%)” value [9] was 37% and the “Population Mitotic Cells (%)” value [9] was 75%. The “Population Normal (%)” value [9] was 94%, the “Population Pyknosed Nuclei (%)” value [9] was 10% and the “Population Tubulin-Different-Phenotype (%)” value [9] was 28%. For the same molecule, the “Total Cell Count” value [9] was 816, the “Population Apoptotic (%)” value [10] was 64% and the “Population Healthy Nuclei (%)” value [10] was 80%. For the same molecule, the “Population Hoechst High Intensity Objects (%)” value [10] was 7%, the “Population Mitochondria Different-Phenotype (%)” value [10] was 48% and the “Population Mitotic Cells (%)” value [10] was 36%. For the same molecule, the “Population Normal (%)” value [10] was 92%, the “Population Tubulin-Different-Phenotype (%)” value [10] was 22% and the “Total Cell Count” value [10] was 520. For the same molecule, the “Population Apoptotic (%)” value [11] was 76%, the “Population Fragmented Nuclei (%)” value [11] was 13% and the “Population Healthy Nuclei (%)” value [11] was 68%. For the same molecule, the “Population Hoechst High Intensity Objects (%)” value [11] was 18%, the “Population Membrane Permeable-Phenotype (%)” value [11] was 0% and the “Population Mitochondria Different-Phenotype (%)” value [11] was 89%. The “Population Mitotic Cells (%)” value [11] was 23%, the “Population Normal (%)” value [11] was 81% and the “Population Pyknosed Nuclei (%)” value [11] was 17%. The “Population Tubulin-Different-Phenotype (%)” value [11] was 81%, the “Total Cell Count” value [11] was 386 and the “Population Healthy Nuclei (%)” value [12] was 75%. For the same molecule, the “Population Hoechst High Intensity Objects (%)” value [12] was 23%, the “Population Mitochondria Different-Phenotype (%)” value [12] was 87% and the “Population Normal (%)” value [12] was 76%. The “Population Pyknosed Nuclei (%)” value [12] was 10%, the “Population Tubulin-Different-Phenotype (%)” value [12] was 74% and the “Total Cell Count” value [12] was 467.
